# iPSC survival up: increases survival of single human iPS cells | hiPSC single-cell survival, ATPlite luminescence; 100% = ROCK inhibitor wells, 0% = DMSO | survival enhancement, % at 20 µM | 360,000 tested, 0.044% active | AID 602274; in the data active = survival enhancement above about 18%;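 note: cells exposed to compounds for 16 hours before the ATP read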
# 697 NFkB inh: inhibitors of the PMA/ionomycin-induced NF-kB reporter in 697 B cells; inhibition, % at 4 µM; AID 435022; 330,000 tested, 0.33% active; 697 B-cell NF-kB luciferase reporter, 16 h; in the data active = inhibition above about 35%
# Lipid droplet: hepatic lipid droplet formation modulation; 240,000 tested, 0.4% active; inhibition, % at 6.5 µM; AID 1656; AML12 mouse hepatocytes, oleate lipid droplets, BODIPY imaging;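 active = lipid droplet intensity inhibited by at least 50%, with more than 500 cells counted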
#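 Assay system: AML12 mouse liver cells | Compound: 6.5 µM single-point dosing | Schedule: Overnight exposure | Technique: Fluorescence imaging, 20x objective, two fields per well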
# TAG inh: triacylglycerol accumulation inhibition; inhibition, % at 12.5 µM; 230,000 tested, 0.66% active; AID 651582; H9c2 cells, Nile Red lipid (TAG) fluorescence; cells loaded with 200 µM oleic acid;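 active = pattern-corrected inhibition of lipid staining of at least 50% with the nuclear-stain viability signal not falling by more than 50%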;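 note: 0% = DMSO wells and 100% = triacsin C control wells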
# Jurkat NFkB inh: inhibitors of the PMA/ionomycin-induced NF-kB reporter in Jurkat cells; PMA/ionomycin-induced NF-kB luciferase reporter, luminescence; inhibition, % at 4 µM; 330,000 tested, 0.53% active; AID 435003; in the data active = inhibition above about 50%
# Gli-Sufu antag: blocks Gli-Sufu signaling in a luciferase reporter; Sufu-KO-LIGHT fibroblasts, Gli luciferase reporter luminescence; 340,000 tested, 0.74% active; AID 588413; inhibition, % at 5 µM;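 active = inhibition above about 55%, limit read from the data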;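 note: 0% = DMSO-treated cells and 100% = wells with medium but no cells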
# TAG conf: triacylglycerol accumulation inhibition, confirmation | shares compounds with TAG inh | H9c2 lipid accumulation, Nile Red fluorescence; cells loaded with 200 µM oleic acid | 990 tested, 71% active | inhibition, % at 12.5 µM | AID 651629;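 active = mean inhibition across replicates of 40% or more; inactive = mean inhibition below 40%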;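 note: plate controls were DMSO only wells for no effect and Triacsin C treated wells for full effect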
# An asterisk follows results filed as active; nt = no result shown. Sampled rows, rich in hits. Any-hit rate of the full collection: about 1.8%.
SMILES,iPSC survival up,697 NFkB inh,Lipid droplet,TAG inh,Jurkat NFkB inh,Gli-Sufu antag,TAG conf
COc1ccc(Nc2oc(-c3ccc(OC)cc3)nc2C#N)cc1,-0.6,-147.4,21.1,24.2,-57.6,-24.0,nt
CC(NC(=O)c1cc(COc2c(F)cccc2F)on1)c1cnn(-c2ccccc2)c1 (stereo not drawn),-0.6,-33.8,22.2,nt,-46.0,-2.9,nt
COc1ccc(OC)c(C2CC(c3ccccc3)=NN2C(=S)Nc2ccccc2)c1 (stereo not drawn),-0.4,-34.1,-39.8,51.9*,48.7,-15.7,49.7*
Cc1cc(N2CCN(C)CC2)ccc1NC(=O)c1cccc(S(=O)(=O)N2CCc3ccccc3C2)c1,0.0,-22.3,6.0,20.9,-6.1,9.2,nt
OCCCn1c(C2CCCN2c2nc(-c3ccc(F)cc3)cs2)nc2cc(C(F)(F)F)ccc21 (stereo not drawn),-1.6,1.3,nt,60.1*,-0.1,nt,57.0*
C(=N\Nc1nc2ccccc2[nH]1)/C1CCCCC1,-0.4,-33.8,10.9,74.1*,-60.8,-5.9,10.1
COc1ccc2cc3cc(C(=O)NCC4COc5ccccc5O4)oc3nc2c1 (stereo not drawn),-3.1,2.2,nt,56.9*,5.3,-25.0,32.9
CC(C)C[C@H]1CN(CCCC[C@@H]2CNC(=O)C(=O)N2CCc2ccccc2)C(=O)C(=O)N1Cc1ccccc1,0.5,nt,nt,nt,nt,nt,nt
CCN1C[C@@H]2[C@@H]3C(=O)N(Cc4ccccc4)C(=O)[C@@H]3[C@](C)(C1=O)N2C(=O)c1ccccc1,9.6,nt,nt,-20.5,nt,-2.5,nt
CCCCN1C=C(C(=O)OC)C(c2ccccc2C(F)(F)F)C(C(=O)OC)=C1,2.4,-28.4,44.4,54.2*,-7.8,7.1,31.1
Cc1ccc2c(c1)nnn2C1CCN(S(=O)(=O)c2ccc(C(=O)O)cc2)CC1,-0.6,10.1,-0.2,-3.8,-3.5,-1.0,nt
COc1ccc(NC(=O)C2(C)Cc3c(-c4ccc5c(c4)OCO5)ccnc3O2)cn1 (stereo not drawn),-1.8,nt,nt,51.9*,nt,nt,53.0*
CCOC(=O)CSc1cccc2cccnc12,0.8,-1.1,6.8,95.7*,10.0,10.7,40.7*
C[C@H](CO)N1C[C@H](C)[C@@H](CN(C)Cc2ccc(-c3ccccc3)cc2)Oc2c(NC(=O)Cc3ccccc3)cccc2C1=O,2.4,11.9,nt,50.1*,0.0,13.6,59.1*
CC1(C)CCCN(Cc2c(O)ccc3c(=O)c(-c4nc5ccccc5s4)c(N)oc23)C1,-0.1,-95.6,-8.1,55.4*,-29.4,-24.5,67.8*
CCO[C@@H]1OC(C(=O)N2CCN(Cc3ccc4c(c3)OCO4)CC2)=C[C@H](C)[C@H]1CCCO,-0.5,-2.4,-1.7,53.0*,20.3,0.6,-5.0
COc1ccc(CN(C)C[C@@H]2OCCCC[C@H](C)Oc3ccc(NC(=O)Nc4ccc(F)cc4)cc3C(=O)N([C@H](C)CO)C[C@H]2C)cc1,-3.9,nt,nt,62.8*,nt,nt,46.9*
COc1ccc(-c2sc3ccc(N4CCOCC4)cc3c2C#CC(C)(C)O)cc1,1.5,-51.2,nt,63.7*,-19.5,-12.3,52.9*
Cc1cc2nc(-c3ccc(SCC(=O)Nc4ccc5c(c4)OCCO5)nc3)[nH]c2cc1C,-2.0,-34.2,nt,nt,-121.3,0.3,nt
C[C@H]1CCCCO[C@H](CN(C)CC2CCCCC2)[C@@H](C)CN([C@@H](C)CO)C(=O)c2cc(NS(=O)(=O)c3ccccc3)ccc2O1,-5.0,nt,nt,56.9*,nt,nt,57.6*
COc1ccccc1CNC(=O)C1CC(=O)N(c2ccc(C)c(C)c2)C1 (stereo not drawn),3.5,5.7,-7.1,nt,-5.2,1.2,nt
N=c1n(CCO)c2ccccc2n1CCOc1ccc(Cl)cc1Cl,0.8,-33.0,nt,90.7*,20.2,8.6,64.2*
OCC[C@H]1C[C@@H](O)[C@H](O)[C@@]2(Cc3ccccc3O2)O1,-1.5,7.8,nt,14.3,3.1,-1.5,nt
Cc1ccc(/C=N/NC(=O)Cc2c[nH]c3ccccc23)c(C)c1,1.3,19.3,nt,54.4*,20.8,-2.3,44.4*
Cc1ccn2c(=O)nc(SCC(=O)Nc3cccc4ccccc34)nc2c1,-0.5,9.4,nt,3.2,0.5,-9.0,nt
SMILES,iPSC survival up,697 NFkB inh,Lipid droplet,TAG inh,Jurkat NFkB inh,Gli-Sufu antag,TAG conf
NNC(=O)C(=O)NCCCN1CCOCC1,0.6,0.0,-6.1,-0.4,2.3,-6.3,nt
CC(C)(C)OC(=O)CNC(=O)c1[nH]cnc1C(=O)NC(c1ccccc1)c1ccccc1,-0.9,12.7,-2.3,1.9,-19.5,3.8,nt
COc1ccc(OC)c(Nc2nc(-c3sc(NC(=O)CC(C)C)nc3C)cs2)c1,-1.5,-25.0,nt,58.2*,0.9,20.7,65.5*
O=C(NCc1ccc2c(c1)OCO2)C(=O)NCC1OCCN1S(=O)(=O)c1ccccc1 (stereo not drawn),1.1,2.0,-6.3,3.9,-10.2,-2.4,nt
NC(=S)c1ncc(C(F)(F)F)cc1Cl,-0.8,9.8,-10.0,1.0,-1.1,2.1,nt
O=Cc1ccnc(-c2ccc(OC(=O)c3ccco3)cc2)n1,-0.2,22.8,7.9,4.3,10.7,2.2,nt
c1ccc(-c2nc(SCc3nc4ccccc4[nH]3)c3oc4ccccc4c3n2)cc1,0.7,-13.1,nt,73.7*,3.2,3.9,87.8*
COC(=O)C1=C/C=C\CN(C(c2ccccc2)c2ccccc2)/C=C\1C(=O)OC,-1.5,nt,nt,-15.7,nt,nt,nt
COCCCn1c(C(=O)Nc2ccc3c(c2)OCO3)cc2c(=O)n3cccc(C)c3nc21,-1.1,nt,nt,69.4*,nt,nt,27.9
CCCCCCCC(=O)Nc1cc(C(=O)NCCC)ccc1N1CCC2(CC1)CC(c1cccc(Br)c1)=NO2,0.1,-12.6,nt,70.3*,3.2,7.2,61.2*
COc1ccc(Cc2nc3ccc(C(=O)NC(C)Cc4ncccc4C)cc3o2)cc1OC (stereo not drawn),-0.3,-41.0,-2.0,-5.7,3.0,20.3,nt
CCc1noc(C)c1C(=O)Nc1ccc(S(=O)(=O)N2CCC(C)CC2)cc1,1.5,3.5,nt,-3.1,18.7,11.6,nt
O=c1ccn([C@@H]2O[C@H](CNCc3c(OCc4ccccc4F)ccc4ccccc34)[C@@H](O)[C@H]2O)c(=O)[nH]1,2.2,nt,nt,nt,nt,nt,nt
CC(/C=C1\SC(=S)N(CCC(=O)Nc2cccc(C(=O)O)c2)C1=O)=C\c1ccccc1,0.6,9.2,-0.2,nt,9.6,41.1,nt
O=C(O)CCC(=O)Nc1ccc(N=Nc2ccccc2)cc1,1.6,nt,8.6,-5.1,nt,2.6,nt
Oc1ccc(C[C@H]2CNC(=S)N2CC2CCCN2C[C@H](Cc2ccc(O)cc2)N2C[C@H](Cc3ccccc3)N(CCc3ccccc3)C2=S)cc1 (stereo partly drawn),4.9,nt,nt,25.9,nt,19.4,nt
CCOC(=O)C1=C(C)N(C[C@@H]2CC[C@@H](Cc3ccc(-c4ccccc4)cc3)O2)C(=O)NC1c1cccc2ccccc12 (stereo partly drawn),-1.9,21.4,nt,78.0*,nt,2.4,78.4*
Cc1cccc(NC(=O)c2nc[nH]c2C(=O)N[C@@H](Cc2ccccc2)C(=O)OCc2ccccc2)c1,-1.8,0.9,1.2,-18.4,-13.1,-36.7,nt
